Key:
[1] = Growth inhibition of human WI38 cells; type: cell-based; conditions: WI-38
Outline: (§1)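 Growth inhibition assayed in normal human fibroblasts WI-38, their malignant transformant VA-13, and human liver tumour HepG2 cells; IC50 reported.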

WI-38 VA13 = test: Growth inhibition of human VA13 cells; type: functional, cell-based; outline: as §1
[2] = Reversal of multidrug resistance assessed as effect on calcein accumulation in MDR-human 2780 AD cells at 0.25 ug/ml relative to control; type: functional
Outline: (§2)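 Multidrug-resistant human ovarian cancer 2780AD cells were loaded with calcein AM in the presence of test compound at 0.25, 2.5 or 25 μg/mL. Intracellular calcein, formed by enzymatic hydrolysis, was measured by fluorescence and expressed relative to a no-compound control. Values are means of triplicate determinations.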

[3] = Reversal of multidrug resistance assessed as effect on calcein accumulation in MDR-human 2780 AD cells at 2.5 ug/ml relative to control; type: functional; outline: as §2
HepG2 = test: Growth inhibition of human HepG2 cells; type: functional, cell-based; outline: as §1
A549 [4] = test: Viability of human A549 cells by MTT assay after 24 hrs; type: cell-based; conditions: A549, 24 h
Outline: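 A549 cells were exposed to serial compound dilutions for 24 h, and viability was measured by MTT. Viability % was taken as background-corrected absorbance relative to control. IC50 was derived from this, using triplicate cultures.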

A549 [5] = test: Inhibition of induction of ICAM1 expression in human A549 cells in presence of IL1-alpha after 1 hr; type: functional, cell-based; conditions: A549, 1 h
Outline: (§3)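 A549 cells (2 × 10⁴ cells/well) were pretreated with a range of compound concentrations for 1 h, then stimulated with IL-1α or TNF-α for 6 h. Surface ICAM-1 was detected with primary and secondary antibodies plus enzyme substrate, read as absorbance at 415 nm. Expression was taken as % of control after subtracting the unstimulated background. IC50 was derived from this, using triplicate cultures.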

[6] = Reversal of multidrug resistance assessed as effect on calcein accumulation in MDR-human 2780 AD cells at 25 ug/ml relative to control; type: functional; outline: as §2
A549 [7] = test: Inhibition of induction of ICAM1 expression in human A549 cells in presence of TNFalpha after 1 hr; type: functional, cell-based; conditions: A549, 1 h; outline: as §3
[8] = Reversal of multidrug resistance assessed as effect on calcein accumulation in MDR-human 2780 AD cells at 0.25 ug/ml relative to verapamil; type: functional
Outline: (§4)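 Multidrug-resistant 2780AD ovarian cancer cells were incubated with calcein AM plus test compound at 0.25, 2.5 or 25 μg/mL. Cellular calcein accumulation was read by fluorescence and expressed as a percentage of the verapamil response. Values are based on triplicate determinations.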

[9] = Reversal of multidrug resistance assessed as effect on calcein accumulation in MDR-human 2780 AD cells at 25 ug/ml relative to verapamil; type: functional; outline: as §4
[10] = Reversal of multidrug resistance assessed as effect on calcein accumulation in MDR-human 2780 AD cells at 2.5 ug/ml relative to verapamil; type: functional; outline: as §4

| SMILES | IC50 [1] [µM] | IC50 (WI-38 VA13) [µM] | Activity [2] [%] | Activity [3] [%] | IC50 (HepG2) [µM] | IC50 (A549 [4]) [µM] | IC50 (A549 [5]) [µM] | Activity [6] [%] | IC50 (A549 [7]) [µM] | Activity [8] [%] | Activity [9] [%] | Activity [10] [%] |
| --- | --- | --- | --- | --- | --- | --- | --- | --- | --- | --- | --- | --- |
| CC(=O)O[C@H]1C(=O)[C@@]2(C)[C@H]([C@H](OC(=O)c3ccccc3)[C@]3(O)C[C@H](OC(=O)[C@H](O)[C@@H](NC(=O)c4ccccc4)c4ccccc4)C(C)=C1C3(C)C)[C@]1(OC(C)=O)CO[C@@H]1C[C@@H]2O [PACLITAXEL] | 0.04 | – | – | – | – | – | – | – | – | – | – | – |
| C[C@]12CC[C@H](O)C[C@H]1CC[C@@H]1[C@@H]2CC[C@]2(C)[C@@H](C3=CC(=O)OC3)CC[C@]12O [DIGITOXIGENIN] | 11.8 | 1.9 | 86 | 74 | 18 | > 316 | 0.62 | 66 | – | – | – | – |
| COc1cccc2c1C(=O)c1c(O)c3c(c(O)c1C2=O)C[C@@](O)(C(=O)CO)C[C@@H]3O[C@H]1C[C@H](N)[C@H](O)[C@H](C)O1 [DOXORUBICIN] | 0.7 | 0.4 | – | – | 1.3 | – | – | – | – | – | – | – |
| CO[C@H]1C[C@H](O[C@H]2CC[C@@]3(C)[C@H](CC[C@@H]4[C@@H]3CC[C@]3(C)[C@@H](C5=CC(=O)OC5)[C@@H](OC(C)=O)C[C@]43O)C2)O[C@H](C)[C@@H]1O | 0.08 | 0.24 | 90 | 81 | 0.82 | > 1000 | 0.57 | 91 | – | – | – | – |
| CO[C@@H]1C[C@H](O[C@H]2CC[C@@]3(C)[C@H](CC[C@@H]4[C@@H]3CC[C@]3(C)[C@@H](C5=CC(=O)OC5)[C@@H](OC(C)=O)C[C@]43O)C2)O[C@H](C)[C@@H]1O | 0.09 | 0.17 | 67 | 77 | 1.5 | > 316 | 0.51 | 75 | 0.31 | – | – | – |
| CO[C@@H]1C[C@H](O[C@H]2CC[C@@]3(C)[C@H](CC[C@@]45O[C@@]46CC=C(C4=CC(=O)OC4)[C@@]6(C)CC[C@H]35)C2)O[C@H](C)[C@@H]1O | – | – | 88 | 89 | – | > 316 | 133 | 99 | – | – | – | – |
| CO[C@@H]1C[C@H](O[C@H]2CC[C@@]3(C)[C@@H](CC[C@@H]4[C@@H]3CC[C@]3(C)[C@@H](C5=CC(=O)OC5)[C@@H](OC(C)=O)C[C@]43O)C2)O[C@H](C)[C@@H]1O | 23 | 0.72 | 105 | 126 | – | > 100 | 21.5 | 109 | 16.9 | 113 | 82 | 128 |
| CO[C@@H]1C[C@H](O[C@H]2CC[C@@]3(C)[C@H](CC[C@@]45O[C@@]46CC[C@H](C4=CC(=O)OC4)[C@@]6(C)CC[C@H]35)C2)O[C@H](C)[C@@H]1O | 33.1 | 13.4 | 92 | 102 | 76.4 | > 316 | 13.9 | 112 | – | – | – | – |
| CO[C@@H]1C[C@H](O[C@H]2CC[C@@]3(C)[C@H](CC[C@@H]4[C@@H]3CC[C@]3(C)[C@@H](C5=CC(=O)OC5)CC[C@]43O)C2)O[C@H](C)[C@@H]1O | 0.07 | 0.18 | 93 | 89 | 1.5 | > 316 | 0.2 | 96 | 0.48 | – | – | – |
| CO[C@H]1C[C@H](O[C@H]2CC[C@@]3(C)[C@H](CC[C@@H]4[C@@H]3CC[C@]3(C)[C@@H](C5=CC(=O)OC5)CC[C@]43O)C2)O[C@H](C)[C@@H]1O | < 0.02 | 0.8 | 89 | 83 | 0.14 | > 100 | 0.2 | 86 | 0.16 | – | – | – |
| CC(=O)O[C@H]1C[C@]2(O)[C@@H]3CC[C@@H]4C[C@@H](O)CC[C@]4(C)[C@H]3CC[C@]2(C)[C@H]1C1=CC(=O)OC1 | 1.7 | 0.16 | 92 | 100 | 0.2 | > 100 | 0.52 | 99 | 0.36 | – | – | – |
| CO[C@H]1C[C@H](O[C@H]2CC[C@@]3(C)[C@H](CC[C@@]45O[C@@]46CC=C(C4=CC(=O)OC4)[C@@]6(C)CC[C@H]35)C2)O[C@H](C)[C@@H]1O | 16.3 | 85.7 | 99 | 100 | 81.4 | > 100 | 69.3 | 102 | 55.4 | – | – | – |
| CO[C@@H]1C[C@H](O[C@H]2CC[C@@]3(C)[C@H](CC[C@]4(O)[C@@H]3CC[C@]3(C)[C@@H](C5=CC(=O)OC5)CC[C@@]34O)C2)O[C@H](C)[C@@H]1O | 9.4 | 1.6 | 112 | 107 | 4.7 | > 100 | 6 | 112 | 5.9 | – | – | – |
| CO[C@@H]1C[C@H](O[C@H]2CC[C@@]3(C)[C@H](CC[C@@]45O[C@@]46C[C@H]4O[C@@]4(C4=CC(=O)OC4)[C@@]6(C)CC[C@H]35)C2)O[C@H](C)[C@@H]1O | 40.9 | – | 104 | 96 | 74.1 | > 100 | 62.1 | 97 | 45.6 | – | – | – |
